Assay outcomes: PubChem, Johns Hopkins Ion Channel Center
Sampled rows, rich in hits. Any-hit rate of the full collection: about 3.5%.
MrgX1 allo act = human MrgX1 positive allosteric modulation, primary screen; B-score at 10 µM; Q96LB2; MrgX1-HEK293, Fluo-4 calcium flux, FDSS; stronger effect = higher value; 310,000 tested, 0.63% active;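 active means plate-corrected calcium response at least 3 library SD above typical, normal starting fluorescence, not activating the receptor alone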;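 further: compound read alongside a low EC10 to EC30 dose of BAM8-22 agonist; peak minus trough fluorescence over baseline measured at the second addition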
Target sequence (Q96LB2 whole entry, looked up): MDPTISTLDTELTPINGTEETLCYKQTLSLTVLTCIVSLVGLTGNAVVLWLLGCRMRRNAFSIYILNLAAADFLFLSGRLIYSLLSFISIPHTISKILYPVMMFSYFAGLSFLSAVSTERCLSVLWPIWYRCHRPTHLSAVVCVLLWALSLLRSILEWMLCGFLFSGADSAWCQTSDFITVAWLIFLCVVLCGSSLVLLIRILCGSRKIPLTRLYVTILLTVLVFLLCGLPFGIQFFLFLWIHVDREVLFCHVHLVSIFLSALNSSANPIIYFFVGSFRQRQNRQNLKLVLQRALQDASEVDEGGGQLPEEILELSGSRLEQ
RGS4 inh = human RGS4 inhibition; 310,000 tested, 0.45% active; HEK293 M3R/RGS4 inducible, Fluo-4 calcium flux; stronger effect = higher value; triggered by carbachol at its EC20; B-score at 10 µM;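 active means B-score, a plate-corrected calcium signal, over three deviations above library mean, with baseline fluorescence within five deviations of library mean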;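 further: RGS4 expression induced by doxycycline in cells with stable M3 receptor; B-score is computed from the integrated fluorescence ratio over baseline after carbachol; higher B-score means a larger calcium signal and so more RGS4 inhibition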
Target sequence (P49798 whole entry, looked up): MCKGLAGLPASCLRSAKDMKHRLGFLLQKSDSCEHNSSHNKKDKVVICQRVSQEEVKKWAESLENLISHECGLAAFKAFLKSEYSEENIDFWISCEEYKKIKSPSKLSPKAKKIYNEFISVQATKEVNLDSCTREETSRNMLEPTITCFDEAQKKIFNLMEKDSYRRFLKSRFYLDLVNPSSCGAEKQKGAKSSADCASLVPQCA
RGS4 act = potentiators or activators of RGS4 | B-score at 10 µM | AID 463111 | HEK293 M3R/inducible RGS4, carbachol calcium flux Fluo4; stronger effect = lower value | 310,000 tested, 0.92% active;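 active means B-score of the integrated calcium signal more than 4 SD below the library mean, with starting fluorescence not abnormally high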;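 further: negative B-score means reduced calcium response which marks RGS4 activation or potentiation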
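Assay system: Inducible-RGS4 HEK293 cells carrying M3 receptor | Schedule: Compound preincubation 20 min at room temperature before agonist | Signal: Kinetic calcium fluorescence imaging with Fluo4-AM dye, 2 µM | Read-out basis: B score from integrated fluorescence ratio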
MrgX1 antag = blocks BAM8-22 activation of human MrgX1 receptor. Q96LB2. MRGX1-HEK293 calcium flux, Fluo-4, BAM8-22 antagonism; stronger effect = lower value. B-score at 10 µM. 310,000 tested, 1.3% active. AID 588676;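 active means calcium-response B-score plate-corrected more than 3 library SD below zero, starting fluorescence within 5 deviations, no agonist response on first addition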;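 further: peak minus trough fluorescence over baseline after final BAM8-22 challenge near maximal dose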
MrgX1 ag = activates human MrgX1 receptor signaling; MrgX1-HEK293 cells, Fluo-4 calcium fluorescence, agonist mode; stronger effect = higher value; 310,000 tested, 0.44% active; Q96LB2; B-score at 10 µM;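 active means calcium response B-score plate-corrected fluorescence ratio at least 3 library SD, with starting fluorescence B-score inside 5 SD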
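Assay system: stable human MrgX1 HEK293 cell line. Quantity: 15,000 cells per well. Schedule: cells plated overnight, dye loaded 0.5 h 37 °C, 0.5 h room temperature. Detection: Fluo-4 NW calcium-flux fluorescence, kinetic read. Read-out basis: peak-minus-minimum fluorescence over baseline, converted to B scores. Control set: positive and negative control wells on each plate.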
Each line names hits and unclear results; the compound was inactive in the other large screens; ! = not confirmed by another sample.

COc1ccc(NS(=O)(=O)c2ccc(C)c(C(=O)N3CCCCCCC3)c2)cc1	none
COc1ccccc1C(=O)NNC(=O)CCC(=O)NCc1ccccc1	none
CN(NC(=O)c1ccc(Cl)cc1Cl)C1=NS(=O)(=O)c2ccccc21	MrgX1 antag -6.29
Cc1ccc(C(CC(=O)c2ccc(Cl)cc2)C(=O)O)cc1 (stereo not given)	none
C/C(=N\NC(=S)NCCc1ccccc1)c1ccc(O)cc1O	none
Cc1ccccc1CC1CCN(CCCNC(=O)Nc2ccccc2)CC1	none
N#CC1=C(N)SC(N)=C(C#N)C1c1ccoc1	MrgX1 ag 37.4
O=C(/C=C/c1ccccc1Cl)Nc1ccc(-c2nnc3n2CCCCC3)cc1	RGS4 act -8.1
NC(=O)[C@@H]1CCCN1Cc1nc(Cc2ccccc2Cl)no1	none
O=C(O)c1ccccc1-c1ccc(/C=C2\SC(=O)N(c3ccccc3)C2=O)o1	none
COC(=O)c1ccccc1NC(=O)CN1CCN(C23CC4CC(CC(C4)C2)C3)CC1	RGS4 act -8.02
O=C(O)C1=CC[C@@H](c2ccc(Cl)cc2)N(S(=O)(=O)c2ccc(Cl)cc2)[C@H]1c1ccc(F)cc1	MrgX1 allo act 8.3 (no result: RGS4 inh, RGS4 act)
CCOC(=O)c1cc(-c2ccc(/C=C3/C(=O)N(c4ccc(C(=O)O)cc4)N=C3C)o2)ccc1Cl	RGS4 act -7.3
O=C(c1ccc2c(c1)OCO2)N1CCN(c2ccc(Cl)cc2)CC1	none
CCOC(=O)c1c(-c2ccccc2)nnn1-c1nc(OCC)nc(N2CCCCC2)n1	RGS4 act -8.7
C(=Nc1cccc2c(N=Cc3ccco3)cccc12)c1ccco1	MrgX1 ag 39
CSc1cccc(CN2CCN(CCc3ccccc3)C(CCO)C2)c1 (stereo not given)	none
O=c1c2ccccc2c(/C=N/c2nnc(Cc3ccccc3)s2)c(O)n1-c1ccc(Cl)cn1	MrgX1 allo act 16
COc1ccc(NC(=O)Cn2c(=O)cnc3ccccc32)cc1S(=O)(=O)N1CCCCC1	none
CCOC(=O)c1cc2c(=O)n3ccccc3nc2n(Cc2ccco2)c1=NC(=O)c1cccc(OC)c1	RGS4 act -7.4, MrgX1 antag -5.8
COc1ccc(CNC(=O)C2CCC(CNc3nc(=S)[nH]c4ccccc34)CC2)cc1 (stereo not given)	MrgX1 allo act 12.3
CCCc1nn2c(N)c(/C=C3\C=Nc4ccccc43)c(=O)nc2s1	MrgX1 allo act 16.4!
O=C(COc1cccc(C(F)(F)F)c1)NNC(=O)Cn1c(=O)cnc2ccccc21	none
CCOC(=O)C1(Cc2ccccc2C)CCCN(Cc2ccc(NC(C)=O)cc2)C1 (stereo not given)	none
Cc1cc(C(=O)CN2C(=O)NC(C)(c3cccc(Br)c3)C2=O)c(C)n1Cc1ccco1 (stereo not given)	none
CCS(=O)(=O)C1=NN2C(=N)/C(=C\c3ccc(OC(=O)c4ccco4)cc3)C(=O)N=C2S1	MrgX1 allo act 8.6
Cc1c(CC(=O)O)c(=O)oc2cc(OCc3ccc(Cl)cc3)ccc12	none
CCOc1ccc(C(C)=O)cc1N1C(=O)C2C3C=CC(O3)C2C1=O (stereo not given)	MrgX1 ag 32
COc1ccc(NC(=O)N2CCN(c3nc(-c4cccc(OC)c4)cs3)CC2)cc1	RGS4 act -7
Cc1ccccc1CS(=O)(=O)c1nnc([C@H](CC(C)C)NC(=O)OC(C)(C)C)o1	MrgX1 ag 33
COc1ccc(-c2csc(Nc3ccccn3)n2)cc1OC	none
CCN(CC)c1ccc(/C=N/NC(=O)c2nnn(-c3nonc3N)c2-c2ccc(C)cc2)cc1	none
CCOc1cc(/C=C2/C(=N)N3C(=NC2=O)SN=C3S(C)(=O)=O)ccc1OC(=O)c1ccco1	MrgX1 allo act 12.7
Cc1ccc(/C=C2\SC(=S)N(NS(=O)(=O)c3ccc(C)cc3)C2=O)cc1	RGS4 act -8.17
CCCNC(=O)c1ccc2c(c1)nc(C)n2-c1cccc(Cl)c1	RGS4 act -7.55
Cc1ccc(/C=C2\SC(=S)N(C3CCS(=O)(=O)C3)C2=O)o1 (stereo not given)	none
CC(OC(=O)c1ccccc1CCc1ccccc1)C(N)=O (stereo not given)	none
O=C1CSC(c2ccccc2)N1c1ccc([N+](=O)[O-])cc1 (stereo not given)	RGS4 act -7
CCOC(=O)C1CCCN(C(=O)c2cn(-c3ccccc3)nc2-c2cccnc2)C1 (stereo not given)	none
COc1ccc(-c2ccc(/C=C3/C(=N)N4C(C)=CSC4=NC3=O)o2)c([N+](=O)[O-])c1	MrgX1 ag 28.8
O=C(CSC1=NS(=O)(=O)c2ccccc2N1)Nc1ccccc1F	none
COc1ccc(CCc2nnc(NS(C)(=O)=O)s2)cc1	none
CCOC(=O)c1c(CSC(=N)N)n(-c2ccc(C)cc2)c2cc(Br)c(OC(C)=O)cc12	MrgX1 antag -7.63
COc1cc(/C=N/NC(=O)c2cc3c(ccc4ccccc43)o2)cc(OC)c1O	RGS4 act -7.31
Cc1ccc(-n2nc3c(=O)n(CC(=O)NCCCc4ccccc4)nc(C)c3c2C)cc1	none
O=C(N/N=C/c1cn(-c2ccccc2)nc1-c1cccnc1)c1ccc(F)cc1	none
Cc1cc(C(=O)CCC(=O)NCc2ccccc2F)c(C)s1	none
CCCCOc1cccc(C2/C(=C(/O)c3ccc4c(c3)CC(C)O4)C(=O)C(=O)N2CCN2CCOCC2)c1 (stereo not given)	none
CCCCCCSc1cc(-c2nc3cnccn3c2NCc2ccccc2)ccc1OC	RGS4 act -9.7
COC1=C(Nc2ccccc2)C(=O)c2ccccc2C1=O	MrgX1 allo act 10
CN(C)c1ccc(/C=C(\NC(=O)c2ccccc2)C(=O)NCc2ccncc2)cc1	none
Cc1c(Br)c([N+](=O)[O-])nn1C(C)C(=O)N1CCc2ccccc2C1 (stereo not given)	RGS4 act -9.3
O=C(NCc1cc([N+](=O)[O-])ccc1O)c1cc(-c2ccncc2)nc2ccccc12	RGS4 act -9.1
O=C(CC1SC(=Nc2ccccc2)N(CCCO)C1=O)Nc1ccc(Cl)cc1 (stereo not given)	RGS4 act -9.1, MrgX1 antag -4.6
O=C(Nc1ccccc1O)c1ccccc1O	MrgX1 antag -5.8
COc1ccc(Cl)cc1NC(=O)CC1S/C(=N/N=C2CCCCCC2)NC1=O (stereo not given)	none
COc1ccc(/C=C2/SC(=S)N(NS(=O)(=O)c3ccc(C)cc3)C2=O)cc1	RGS4 act -8.37, MrgX1 antag -5.24
CCNC(=O)N(CCOC)CC1CCCN(C2Cc3ccccc3C2)C1 (stereo not given)	none
OCCOCCn1c(C(CO)Nc2nc(-c3ccc(F)cc3)cs2)nc2ccccc21 (stereo not given)	none
COc1ccc(NS(=O)(=O)c2cccc(C(=O)NCC(c3ccccc3)N(C)C)c2)cc1 (stereo not given)	MrgX1 antag -5
CC1(c2ccc(OC(F)F)cc2)NC(=O)N(CC(=O)Nc2ccc(OC(F)F)cc2)C1=O (stereo not given)	MrgX1 antag -12
